Two compounds from ChEMBL document CHEMBL3751740, “New MKLP-2 inhibitors in the paprotrain series: Design, synthesis and biological evaluations” (Bioorg Med Chem, 2016) can be followed below.

The target of test [1] is T1, Kinesin-like protein KIFC3 (Homo sapiens) (UniProt Q9BVG8).
T1 sequence (whole entry): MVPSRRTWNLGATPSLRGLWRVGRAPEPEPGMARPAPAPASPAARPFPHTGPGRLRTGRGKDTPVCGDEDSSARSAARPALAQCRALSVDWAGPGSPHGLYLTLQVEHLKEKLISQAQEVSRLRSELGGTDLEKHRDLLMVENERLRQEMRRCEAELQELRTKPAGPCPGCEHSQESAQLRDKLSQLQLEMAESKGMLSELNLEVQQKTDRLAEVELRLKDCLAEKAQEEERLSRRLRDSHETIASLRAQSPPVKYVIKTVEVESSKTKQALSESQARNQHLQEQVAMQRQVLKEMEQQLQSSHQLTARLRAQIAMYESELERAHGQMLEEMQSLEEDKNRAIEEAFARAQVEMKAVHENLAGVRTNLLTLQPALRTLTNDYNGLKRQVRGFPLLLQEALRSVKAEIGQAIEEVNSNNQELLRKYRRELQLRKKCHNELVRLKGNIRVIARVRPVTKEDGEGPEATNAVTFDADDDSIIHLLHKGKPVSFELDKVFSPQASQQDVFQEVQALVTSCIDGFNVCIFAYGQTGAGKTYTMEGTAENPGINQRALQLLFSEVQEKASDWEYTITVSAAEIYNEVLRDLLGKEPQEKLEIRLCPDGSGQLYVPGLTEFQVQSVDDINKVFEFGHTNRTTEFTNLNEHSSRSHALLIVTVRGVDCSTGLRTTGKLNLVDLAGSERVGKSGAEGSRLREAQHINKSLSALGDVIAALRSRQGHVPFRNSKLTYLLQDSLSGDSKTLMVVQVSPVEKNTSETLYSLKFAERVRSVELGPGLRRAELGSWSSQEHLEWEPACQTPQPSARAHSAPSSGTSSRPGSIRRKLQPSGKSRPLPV
As to the kind of experiment: Inhibition of porcine brain microtubule-stimulated human recombinant GST-tagged KIFC3 ATPase activity at 1 mM by microplate reader in presence of Mg2+ ATP relative to control. Summed up:
(§1)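 Motor domain at 15 µM final, in 7.5 mM PIPES-NaOH pH 7.0 with […], 10 µM Taxol, ELIPA 1 and 2 reagents and 1.25 mg/mL microtubules. AMP-PNP, a slowly hydrolysable ATP analog and general ATPase inhibitor, tested at 1 mM. Reaction started with 1 mM Mg2+ATP at 22 °C and read kinetically at 360 nm. Run in triplicate.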

The target in test [2] is T2, Chromosome-associated kinesin KIF4A (Homo sapiens) (UniProt O95239).
T2 sequence (whole entry): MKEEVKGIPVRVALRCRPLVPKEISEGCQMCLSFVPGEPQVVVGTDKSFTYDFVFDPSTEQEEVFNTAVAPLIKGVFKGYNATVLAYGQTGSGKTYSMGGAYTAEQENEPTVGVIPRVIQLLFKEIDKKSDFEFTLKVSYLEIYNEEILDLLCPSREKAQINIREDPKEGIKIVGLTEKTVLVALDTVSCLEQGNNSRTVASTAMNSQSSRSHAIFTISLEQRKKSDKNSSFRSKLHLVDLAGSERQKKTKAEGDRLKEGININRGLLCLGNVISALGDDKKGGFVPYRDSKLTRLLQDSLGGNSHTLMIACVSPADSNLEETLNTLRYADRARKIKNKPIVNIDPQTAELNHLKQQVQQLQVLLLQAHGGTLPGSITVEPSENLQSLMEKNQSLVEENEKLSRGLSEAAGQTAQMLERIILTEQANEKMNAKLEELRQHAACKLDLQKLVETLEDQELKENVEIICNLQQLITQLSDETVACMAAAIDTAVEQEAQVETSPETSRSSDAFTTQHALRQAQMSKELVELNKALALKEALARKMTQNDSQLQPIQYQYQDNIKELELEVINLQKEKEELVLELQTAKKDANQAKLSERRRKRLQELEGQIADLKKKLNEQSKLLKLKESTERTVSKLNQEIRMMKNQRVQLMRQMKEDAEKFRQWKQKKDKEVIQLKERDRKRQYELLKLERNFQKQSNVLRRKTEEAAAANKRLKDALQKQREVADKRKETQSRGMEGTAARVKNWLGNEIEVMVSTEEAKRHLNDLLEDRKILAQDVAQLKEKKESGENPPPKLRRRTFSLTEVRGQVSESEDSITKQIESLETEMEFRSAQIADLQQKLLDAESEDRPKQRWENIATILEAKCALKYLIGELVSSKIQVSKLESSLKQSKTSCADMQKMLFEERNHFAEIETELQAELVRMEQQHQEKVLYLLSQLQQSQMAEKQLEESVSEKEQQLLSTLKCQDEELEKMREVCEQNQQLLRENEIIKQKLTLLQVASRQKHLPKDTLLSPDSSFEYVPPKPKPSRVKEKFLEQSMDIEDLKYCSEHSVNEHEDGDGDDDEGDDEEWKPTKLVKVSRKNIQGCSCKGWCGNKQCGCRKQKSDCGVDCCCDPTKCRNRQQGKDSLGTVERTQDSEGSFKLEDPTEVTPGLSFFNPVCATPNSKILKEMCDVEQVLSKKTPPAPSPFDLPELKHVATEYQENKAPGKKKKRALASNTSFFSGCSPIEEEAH
The test is described as follows: Inhibition of porcine brain microtubule-stimulated human recombinant GST-tagged Kif4A ATPase activity at 1 mM by microplate reader in presence of Mg2+ ATP relative to control. Summed up: as §1

The target in test [3] is Centromere-associated protein E (Homo sapiens) (UniProt Q02224). The test is described as follows: Inhibition of porcine brain microtubule-stimulated human recombinant GST-tagged CENP-E ATPase activity at 1 mM by microplate reader in presence of Mg2+ ATP relative to control. Summed up: as §1
Centromere-associated protein E (Homo sapiens), sequence (Q02224 whole entry): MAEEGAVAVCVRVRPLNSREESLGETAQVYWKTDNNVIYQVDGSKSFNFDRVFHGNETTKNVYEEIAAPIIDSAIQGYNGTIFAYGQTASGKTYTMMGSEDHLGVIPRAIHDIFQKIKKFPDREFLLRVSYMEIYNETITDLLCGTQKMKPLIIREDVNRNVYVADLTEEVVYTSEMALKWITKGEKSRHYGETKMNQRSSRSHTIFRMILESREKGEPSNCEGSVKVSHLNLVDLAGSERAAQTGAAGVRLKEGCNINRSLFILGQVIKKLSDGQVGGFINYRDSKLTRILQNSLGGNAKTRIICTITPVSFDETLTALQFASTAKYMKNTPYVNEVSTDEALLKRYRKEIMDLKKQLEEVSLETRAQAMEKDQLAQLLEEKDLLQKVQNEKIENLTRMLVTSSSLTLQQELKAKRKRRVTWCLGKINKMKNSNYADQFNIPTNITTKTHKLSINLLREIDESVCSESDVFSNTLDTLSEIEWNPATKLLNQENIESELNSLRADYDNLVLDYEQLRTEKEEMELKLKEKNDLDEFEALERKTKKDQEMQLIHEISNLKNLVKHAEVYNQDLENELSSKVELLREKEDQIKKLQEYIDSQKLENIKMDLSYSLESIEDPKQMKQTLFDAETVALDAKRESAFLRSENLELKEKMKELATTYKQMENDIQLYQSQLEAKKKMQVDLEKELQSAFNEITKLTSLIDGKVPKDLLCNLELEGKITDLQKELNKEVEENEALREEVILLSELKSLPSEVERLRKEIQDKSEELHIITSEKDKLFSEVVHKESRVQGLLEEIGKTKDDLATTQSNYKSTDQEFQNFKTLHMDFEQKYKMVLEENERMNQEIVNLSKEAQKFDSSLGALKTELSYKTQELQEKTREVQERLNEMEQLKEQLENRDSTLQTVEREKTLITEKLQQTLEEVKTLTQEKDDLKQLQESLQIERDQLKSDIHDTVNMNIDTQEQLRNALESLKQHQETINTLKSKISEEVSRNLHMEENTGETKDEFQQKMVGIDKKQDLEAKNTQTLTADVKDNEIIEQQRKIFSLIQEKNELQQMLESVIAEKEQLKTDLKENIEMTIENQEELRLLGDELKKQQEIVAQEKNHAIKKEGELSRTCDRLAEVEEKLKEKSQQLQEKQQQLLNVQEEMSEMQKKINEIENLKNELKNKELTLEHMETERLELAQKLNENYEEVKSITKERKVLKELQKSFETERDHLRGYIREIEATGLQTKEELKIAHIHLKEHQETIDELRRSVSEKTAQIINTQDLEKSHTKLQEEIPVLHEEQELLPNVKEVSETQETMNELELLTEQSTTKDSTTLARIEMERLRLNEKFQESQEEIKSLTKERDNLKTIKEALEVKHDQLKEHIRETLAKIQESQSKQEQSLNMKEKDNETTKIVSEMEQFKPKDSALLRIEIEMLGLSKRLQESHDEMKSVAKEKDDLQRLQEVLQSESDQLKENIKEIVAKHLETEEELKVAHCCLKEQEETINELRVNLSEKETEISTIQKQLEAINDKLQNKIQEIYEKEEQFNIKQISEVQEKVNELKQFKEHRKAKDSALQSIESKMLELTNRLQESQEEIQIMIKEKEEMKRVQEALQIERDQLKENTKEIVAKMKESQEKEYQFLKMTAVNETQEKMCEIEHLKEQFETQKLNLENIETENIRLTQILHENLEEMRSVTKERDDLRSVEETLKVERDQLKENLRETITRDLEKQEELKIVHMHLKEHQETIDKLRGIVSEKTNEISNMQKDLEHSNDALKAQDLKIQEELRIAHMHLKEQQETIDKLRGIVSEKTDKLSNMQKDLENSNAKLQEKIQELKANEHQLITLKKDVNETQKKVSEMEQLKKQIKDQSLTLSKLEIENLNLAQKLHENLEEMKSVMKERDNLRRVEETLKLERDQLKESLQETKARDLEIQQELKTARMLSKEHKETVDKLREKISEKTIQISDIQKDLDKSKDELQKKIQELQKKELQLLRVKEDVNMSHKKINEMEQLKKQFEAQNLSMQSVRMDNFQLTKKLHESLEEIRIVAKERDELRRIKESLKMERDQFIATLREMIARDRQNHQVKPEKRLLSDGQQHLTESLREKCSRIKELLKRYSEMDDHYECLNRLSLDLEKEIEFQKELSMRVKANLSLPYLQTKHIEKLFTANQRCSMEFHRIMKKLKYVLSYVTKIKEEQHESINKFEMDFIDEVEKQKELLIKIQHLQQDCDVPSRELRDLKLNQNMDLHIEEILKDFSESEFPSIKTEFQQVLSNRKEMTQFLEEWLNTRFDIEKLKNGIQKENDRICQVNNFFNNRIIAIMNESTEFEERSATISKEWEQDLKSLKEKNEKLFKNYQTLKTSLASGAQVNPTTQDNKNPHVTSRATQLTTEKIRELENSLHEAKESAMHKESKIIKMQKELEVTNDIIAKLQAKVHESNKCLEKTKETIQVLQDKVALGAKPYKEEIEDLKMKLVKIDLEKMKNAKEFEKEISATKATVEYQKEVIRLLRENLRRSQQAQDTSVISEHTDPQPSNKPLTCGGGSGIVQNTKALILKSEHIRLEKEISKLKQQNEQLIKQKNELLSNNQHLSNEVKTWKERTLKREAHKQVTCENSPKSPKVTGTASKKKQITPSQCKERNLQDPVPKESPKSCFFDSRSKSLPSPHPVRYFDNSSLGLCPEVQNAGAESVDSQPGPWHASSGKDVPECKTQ
Test [4] can be described thus: Growth inhibition of human HCT116 cells incubated for 4 days by WST-1 assay. It is filed as functional. The note with it: HCT-116, 96 h. Summed up:
(§2)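 Cells were kept at 37 °C under 5% CO2 and plated on day 0 at 500–5000 cells/well. On day 1 they received ten concentrations from 0.0025 to 50 µM (final), in triplicate. On day 4 WST-1 was added, followed by 30 min–4 h incubation and absorbance at 450 nm. GI50 is the concentration killing 50% of cells.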

Test [5] concerns MDA-MB-231. As to the kind of experiment: Growth inhibition of human MDA-MB-231 cells incubated for 4 days by WST-1 assay. The format is functional. The note with it: MDA-MB-231, 96 h. Summed up:
as §2

Test [6] concerns NCI-H460. As to the kind of experiment: Growth inhibition of human NCI-H460 cells incubated for 4 days by WST-1 assay. The format is functional. The note with it: NCI-H460, 96 h. Summed up: as §2
The subject of test [7] is HT-29. As to the kind of experiment: Growth inhibition of human HT-29 cells incubated for 4 days by WST-1 assay. The format is functional. The note with it: HT-29, 96 h. Summed up: as §2
The subject of test [8] is MCF7. The test is described as follows: Growth inhibition of human MCF7 cells incubated for 4 days by WST-1 assay. It is filed as functional. The note with it: MCF7, 96 h. Summed up: as §2

Some results are limits rather than exact numbers.

On to `Nc1ncnc2c1ncn2[C@@H]1O[C@H](COP(=O)(O)OP(=O)(O)NP(=O)(O)O)[C@@H](O)[C@H]1O`, for which the inhibition in test [1], in test [2] and in test [3] was > 30% throughout.
With `COc1ccc2[nH]cc(/C(C#N)=C/c3cccnc3)c2c1`, the 50% growth inhibitory concentration (GI50) was 32.2 µM in test [4]; 16.8 µM in test [5]; 8.2 µM in test [6]; 26.2 µM in test [7]; 15.8 µM in test [8].
